Experimental data: ChEMBL document CHEMBL1126304 (J Med Chem, 1992)
The source made the active and inactive calls. No cut-off for these calls is given here.

Experiments:
[1] = molecular target: Histamine H2 receptor (Cavia porcellus) (UniProt P47747); experiment: Intrinsic activity against histamine H2 receptor; format: functional
[2] = molecular target: Histamine H2 receptor (Cavia porcellus) (UniProt P47747); experiment: Histamine H2 receptor agonistic activity in guinea pig right atrium; format: functional, tissue-based; settings: Cardiac atrium
Histamine H2 receptor = Histamine H2 receptor (Cavia porcellus, UniProt P47747); experiment: Compound is evaluated for histamine H2 receptor agonistic activity in guinea pig cerebral cortex using [3H]tiotidine as radioligand; format: functional, tissue-based
Procedure, shortened: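 H2-receptor binding measured on guinea pig cerebral cortex preparations by displacement of [3H]tiotidine. Displacement curves were fitted by nonlinear regression.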

Felis catus [3] = experiment: In vivo activity against gastric secretion in conscious cat; format: functional, Stomach
Cavia porcellus = organism: Cavia porcellus; experiment: In vitro activity against gastric secretion in isolated guinea pig stomach; format: functional
Felis catus [4] = experiment: In vivo activity against gastric secretion in conscious cat; not active; format: functional, organism-based; settings: Stomach

Histamine H2 receptor (Cavia porcellus), sequence (P47747 whole entry): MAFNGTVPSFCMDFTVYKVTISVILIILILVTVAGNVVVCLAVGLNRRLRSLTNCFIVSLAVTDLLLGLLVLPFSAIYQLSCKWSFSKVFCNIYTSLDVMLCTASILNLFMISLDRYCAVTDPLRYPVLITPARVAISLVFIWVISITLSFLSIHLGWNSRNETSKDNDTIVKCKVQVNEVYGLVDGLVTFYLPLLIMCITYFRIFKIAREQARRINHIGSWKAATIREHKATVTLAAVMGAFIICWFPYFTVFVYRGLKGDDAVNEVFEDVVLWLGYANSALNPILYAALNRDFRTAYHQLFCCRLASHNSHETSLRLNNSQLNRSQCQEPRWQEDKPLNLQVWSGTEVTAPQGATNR
Histamine H2 receptor, sequence (P47747 whole entry): as above

SMILES | Intrinsic activity [1] | pD2 [2] | Kd (Histamine H2 receptor) | further results
Cc1nc(C)c(CCN)s1 | 0.97 | 3.78 | 174 µM | –
CNCCc1cnc(N)s1 | – | – | – | pD2 (Felis catus [3]): 6.52; pD2 (Cavia porcellus): 6.02
CN(C)CCc1cnc(N(C)C)s1 | – | – | – | pD2 (Felis catus [4]): inactive
NCCc1csc(N)n1 | 0.94 | 4.6 | 110 µM | –
CNc1ncc(CCN(C)C)s1 | – | – | – | pD2 (Felis catus [4]): inactive
N=C(N)NCCCc1c[nH]cn1 | – | 4.7 | – | –
CN(C)CCCSC(=N)N | 1.06 | 5.67 | 26.3 µM | –
N=C(NCCCc1c[nH]cn1)NCCC(c1ccc(F)cc1)c1ccccn1 (stereo not drawn) | – | 8 | – | –
NCCc1cnc(N)s1 | 1 | 5.51 | 15.1 µM | pD2 (Felis catus [3]): 6.1
Cc1ncsc1CCN | 0.96 | 4.67 | 355 µM | –
NCCc1c[nH]cn1 | 1 | – | – | –
CN(C)CCc1cnc(N)s1 | – | – | – | pD2 (Felis catus [3]): 6.3; pD2 (Cavia porcellus): 5.81
Cc1nc(N)sc1CCN | 0.95 | – | 5.01 µM | –
N=C(NCCCc1c[nH]cn1)NCCC(c1ccccc1)c1ccccc1 | – | 7.7 | – | –
